These results are taken from PMC10998571 (Proceedings of the National Academy of Sciences of the …, 2024).

In one data set the test system is TNFR1 PLAD. The experiment in a line: PLAD FRET biosensor. In kind it is cell-based. The settings on record: HEK293 cells, 24 h; FKC 50 µM, ZAF 100 µM or co-treatment; N = 4. In short, it runs like this: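 PLAD FRET biosensor made by transient Lipofectamine 3000 transfection of HEK293 cells with donor-only or donor/acceptor FRET pair DNAs. Cells moved to 96-well plates at 15,000 cells/well and treated with PBS (negative control), test compound and/or zafirlukast for 24 h before fluorescence intensity readout.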

Data set [1] deals with T1, TNFR1 (Homo sapiens, UniProt P19438).
T1 sequence (P19438 30-242) 1: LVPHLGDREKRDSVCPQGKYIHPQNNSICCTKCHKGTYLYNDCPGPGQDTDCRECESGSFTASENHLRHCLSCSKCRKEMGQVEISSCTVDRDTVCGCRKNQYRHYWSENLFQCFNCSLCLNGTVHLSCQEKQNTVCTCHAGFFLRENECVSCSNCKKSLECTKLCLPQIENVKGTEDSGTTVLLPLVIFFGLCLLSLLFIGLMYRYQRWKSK
T1 sequence (P19438 30-242) 2: T1 sequence (P19438 30-242) 1
Conditions: 37 (ZAF); ref 55 (Pep4-19); cited from earlier work.

For data set [2], the target named is T1, TNFR1. The experiment in a line: TNFR1 FRET biosensor. In kind it is cell-based. In short, it runs like this: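 HEK293 cells transiently transfected (Lipofectamine 3000) with TNFR1ΔCD–GFP donor alone or with TNFR1ΔCD–RFP acceptor; donor-only served as the no-FRET control. Cells plated at 15,000 cells/well in 96-well plates and treated with PBS or test compound (5 to 50 µM) for 24 h. FRET read from fluorescence intensity; EC50 derived from the dose–response of FRET change.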

A further data set concerns HEK293 cells. The experiment in a line: MTT assay. The settings on record: FKC 5-50 µM, 24 h, absorbance at 560 nm, N = 4. In kind it is cell-based, human. (In general: Tetrazolium assays rely on reduction of a dye to a coloured formazan, in cell work by metabolically active cells.)
Data set [3] concerns IL-1β induced NF-κB activation in HEK293 cells. Kind of data set: IL-1β induced NF-κB activation. In kind it is cell-based, human. The settings on record: IL-1β 50 ng/mL, 18 h, N = 4. In short, it runs like this:
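HEK293 cells co-transfected with an NF-κB-response-element Firefly luciferase reporter (1 μg) and a Renilla reporter (0.1 μg) using Lipofectamine 3000. After 24 h, 15,000 cells/well were incubated with PBS or test compound (5 to 50 µM), with or without IL-1β, for 18 h at 37 °C. Dual-Glo Firefly, then Stop & Glo Renilla, 15 min RT each. Firefly normalised to Renilla and to ligand-treated cells.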

For data set [4] the following is noted: i.p. injection, mice; rhodamine fluorescence of tissue sections.
Another data set deals with IL-23 receptor. The settings on record: without affecting ligand binding; cited from earlier work.
The next data set relates to NF-κB activation. Conditions: cited from earlier work.
The next data set deals with TNFR1/TNF. The experiment in a line: Co-IP of TNFR1 and TNF. In kind it is binding. Conditions: co-IP with His-tagged TNF beads, overnight 4 °C; FKC 50 µM or etanercept. A digest of the protocol:
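Ni-NTA agarose beads loaded with His-tagged human TNF for 4 h at 4 °C and washed with PBS. […] Samples were analysed by Western blotting, with equal bead-bound TNF and input TNFR1 as pull-down controls.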

No end group written: not given here.

Turning to `COc1cc(C(=O)NS(=O)(=O)c2ccccc2C)ccc1Cc1cn(C)c2ccc(NC(=O)OC3CCCC3)cc12` [ZAF, zafirlukast], the “FRET change of the PLAD biosensor” value in the data set on TNFR1 PLAD is “reduced FRET in the PLAD biosensor”. For the same molecule, the “extent of inhibition of TNFR1 signaling” value at TNFR1 [1] was “only exhibited partial inhibition”.

For orientation: EC50 means the concentration needed to bring the measured effect to its halfway point. Higher therefore signals a need for much substance. Consider FKCRRWQWRMKK-NH2 [FKC], for which, at TNFR1 [2], the EC50 turned out to be 25 µM. For the same molecule, the “toxicity in HEK293 cells” value with HEK293 cells is “does not have any toxic effect in HEK293 cells”.

“IL-1β: cytokine that binds IL-1 receptor to stimulate NF-κB activation (MedChemExpress, Cat# HY-P7028)”: in data set [3], the “NF-κB activation relative to basal level (IL-1β)” value is reported as 10 fold.

Take “Rho-FKCRRWQWRMKK-NH2 [rhodamine-conjugated FKC]”: the “localization in liver, kidney, and lung” value in data set [4] was “localization of FKC in all tissues”.

Turning to TEEEQQLY [compound 2305], in the data set with IL-23 receptor, the “inhibition of IL-23 signaling” value is on record as “noncompetitively inhibit IL-23 signaling”.

For the molecule VQRWLIVWRIRK-NH2 [IDR], the “inhibition of NF-κB activation (earlier reports)” value in the data set with NF-κB activation is on record as “inhibit NF-κB activation”.

In the case of etanercept, the “effect on receptor–ligand interaction” value in the data set on TNFR1/TNF is “disrupting receptor–ligand interaction”.
